The results in this text go back to ChEMBL document CHEMBL1131263, “Substituted tetrahydropyrrolo[2,1-b]oxazol-5(6H)-ones and tetrahydropyrrolo[2,1-b]thiazol-5(6H)-ones as hypoglycemic agents” (1998).

The test system of experiment [1] is Mus musculus. Kind of experiment: In vivo lowering of blood glucose levels in diabetic obese ob/ob mice by measuring postprandial blood glucose level on day 3 after 4 hours at 300 uM/kg oral dose. It counts as functional. A digest of the protocol: (§1)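 Adult male C57BL ob/ob mice, fed, grouped (6/group) and matched for blood glucose on day 0; mice under 150 mg/dL excluded. Oral dosing in the morning on days 1-3, vehicle 0.5% CMC with 0.2% Tween-80. Significance versus vehicle.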

Experiment [2] in a line: lowest concentration at which glucose utilized was greater than or equal to 140% of control value tested in a glucose utilization L6 myocyte in vitro assay. It is filed as functional, Rattus norvegicus. A digest of the protocol:
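Differentiated rat L6 myotubes (day 11 or 13 after plating) exposed 20 h to compound in serum-free DMEM with 15 mM glucose and 1% final DMSO. Tested in quadruplicate at 3, 10, 30, 100, 300 µM. Glucose left in the medium read by glucose oxidase. Value is the lowest concentration giving at least 40% more utilization than control.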

Experiment [3] deals with Mus musculus. Kind of experiment: compound was tested in vivo for lower blood glucose levels in diabetic obese ob/ob mice by measuring postprandial blood glucose level on day1 after 4 hours at 300 uM/kg oral dose *p < 0.05. It is filed as functional. A digest of the protocol: as §1
For experiment [4], the system named is Mus musculus. Kind of experiment: In vivo lowering of blood glucose levels in diabetic obese ob/ob mice by measuring postprandial blood glucose level on day 3 after 8 hours at 300 uM/kg oral dose. It is filed as functional. A digest of the protocol: as §1
In experiment [5] the test system is Mus musculus. Kind of experiment: In vivo lowering of blood glucose levels in diabetic obese ob/ob mice, measuring postprandial blood glucose level on day1 after 2 hours at 300 uM/kg oral dose. It counts as functional. A digest of the protocol:
as §1

Experiment [6] relates to Mus musculus. Kind of experiment: In vivo lowering of blood glucose levels in diabetic obese ob/ob mice, measuring postprandial blood glucose level on day 3 after 2 hours at 300 uM/kg oral dose. It is filed as functional. The method in brief:
as §1

Experiment [7] deals with Mus musculus. Kind of experiment: compound was tested in vivo for lower blood glucose levels in diabetic obese ob/ob mice by measuring postprandial blood glucose level on day 3 after 8 hours at 200 uM/kg oral dose. It is filed as functional. A digest of the protocol: as §1
Experiment [8] deals with Mus musculus. Kind of experiment: compound was tested in vivo for lower blood glucose levels in diabetic obese ob/ob mice by measuring postprandial blood glucose level on day 3 after 2 hours at 200 uM/kg oral dose. It is filed as functional. The method in brief: as §1
Experiment [9] concerns Mus musculus. Kind of experiment: compound was tested in vivo for lower blood glucose levels in diabetic obese ob/ob mice by measuring postprandial blood glucose level on day1 after 4 hours at 200 uM/kg oral dose. It is filed as functional. The method in brief:
as §1

Experiment [10] has as its system Mus musculus. Kind of experiment: compound was tested in vivo for lower blood glucose levels in diabetic obese ob/ob mice by measuring postprandial blood glucose level on day 3 after 4 hours at 200 uM/kg oral dose. It is filed as functional. The method in brief: as §1
Experiment [11] concerns Mus musculus. Kind of experiment: compound was tested in vivo for lower blood glucose levels in diabetic obese ob/ob mice by measuring postprandial blood glucose level on day1 after 2 hours at 200 uM/kg oral dose. It is filed as functional. The method in brief: as §1
Experiment [12] in a line: compound was tested in vivo for lower blood glucose levels in diabetic obese ob/ob mice by measuring postprandial blood glucose level on day1 after 4 hours at 15.86 uM/kg oral dose. It counts as functional, Mus musculus. The method in brief:
as §1

Experiment [13] in a line: compound was tested in vivo for lower blood glucose levels in diabetic obese ob/ob mice by measuring postprandial blood glucose level on day1 after 2 hours at 15.86 uM/kg oral dose. It counts as functional, Mus musculus. The method in brief: as §1
The test system of experiment [14] is Mus musculus. Kind of experiment: In vivo lowering of blood glucose levels in diabetic obese ob/ob mice by measuring postprandial blood glucose level on day1 after 4 hours at 300 uM/kg oral dose. It is filed as functional. The method in brief:
as §1

In the case of `OCc1cc(-c2ccc(C(F)(F)F)cc2)no1`, the Efficacy in the experiment on Mus musculus [1] is 48%; in the experiment on Mus musculus [3] it was 52%; in the experiment on Mus musculus [4], 50%; with Mus musculus [5], 14%; in the experiment on Mus musculus [6], 6%. Further, in experiment [2], the “Lowest effective concentration for glucose utilization ≥140% of control” value is 100 µM.
Take `O=C1CC[C@]2(c3ccc(Cl)cc3)O[C@H](COc3ccc(Cl)cc3)CN12`: the Efficacy is -26% in the experiment with Mus musculus [7]; 14% in the experiment on Mus musculus [8]; 46% with Mus musculus [9]; -15% with Mus musculus [10]; 31% with Mus musculus [11]. For the same compound, the “Lowest effective concentration for glucose utilization ≥140% of control” value in experiment [2] was 30 µM.
With `CC(C)C(N)C(=O)NC(C(=O)O)C(O)[C@H]1CN2C(=O)C[C@@H]2O1` (stereo partly specified), the Efficacy in experiment [12] and in experiment [13] was 63% throughout. For the same compound, in experiment [2], the “Lowest effective concentration for glucose utilization ≥140% of control” value was 10 µM.
As to `O=C1C[C@@H]2O[C@@H](CO)CN12`, the Efficacy with Mus musculus [7] is reported as 44%; in the experiment with Mus musculus [8], 53%; in the experiment with Mus musculus [9] it was 86%; in the experiment with Mus musculus [10], 23%; with Mus musculus [11], 66%. Besides, in experiment [2], the “Lowest effective concentration for glucose utilization ≥140% of control” value was 30 µM.
For `O=C1CC[C@]2(c3ccc(Oc4ccccc4)cc3)O[C@H](COc3ccc(Cl)cc3)CN12`, the Efficacy with Mus musculus [1] was -25%; in the experiment on Mus musculus [14] it was -6%; in the experiment on Mus musculus [4], -3%; in the experiment on Mus musculus [5] it was -29%; in the experiment on Mus musculus [6], 2%. The “Lowest effective concentration for glucose utilization ≥140% of control” value in experiment [2] stood at 10 µM.
With `O=C1CC[C@]2(c3ccccc3)O[C@H](COc3ccc(Cl)cc3)CN12`, the Efficacy is -16% in the experiment on Mus musculus [1]; 45% in the experiment with Mus musculus [14]; -28% in the experiment on Mus musculus [4]; 3% in the experiment on Mus musculus [5]; 18% in the experiment on Mus musculus [6]. The “Lowest effective concentration for glucose utilization ≥140% of control” value in [2] was determined as 100 µM.
In the case of `O=C1CC[C@]2(c3ccc(Cl)c(Cl)c3)OC(COc3ccc(Cl)cc3)CN12` (stereo partly specified), the Efficacy was 80% in the experiment with Mus musculus [1]; 36% in the experiment on Mus musculus [14]; 78% in the experiment with Mus musculus [4]; 0% in the experiment with Mus musculus [5]; 70% with Mus musculus [6]. The “Lowest effective concentration for glucose utilization ≥140% of control” value in [2] is 10 µM.
`O=C1CCC[C@]2(c3ccc(Oc4ccccc4)cc3)OCCN12`: the Efficacy with Mus musculus [1] was found to be 50%; in the experiment on Mus musculus [14], 29%; in the experiment on Mus musculus [4], 3%; with Mus musculus [5], 25%; in the experiment with Mus musculus [6], 45%. Moreover, the “Lowest effective concentration for glucose utilization ≥140% of control” value in experiment [2] was determined as 30 µM.
Turning to `O=C1CCC[C@]2(c3ccccc3)O[C@H](COc3ccc(Cl)cc3)CN12`, the Efficacy with Mus musculus [1] was 50%; in the experiment on Mus musculus [14], 29%; with Mus musculus [4], 54%; in the experiment on Mus musculus [5], 42%; in the experiment with Mus musculus [6], 10%. In experiment [2], the “Lowest effective concentration for glucose utilization ≥140% of control” value was 30 µM.
